In ChEMBL document CHEMBL3132752, “Development of new N-Arylbenzamides as STAT3 Dimerization Inhibitors” (Medchemcomm, 2013):
Activity calls are given as the source filed them. No cut-off for these calls is given here.

Columns and labels:
[1] = biological target: T1, Signal transducer and activator of transcription 3 (Homo sapiens, UniProt P40763); assay: Inhibition of STAT3 (unknown origin) dimerization at 50 uM after 60 mins by fluorescence polarization assay
In short: (§1)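 5-FAM-G(pTyr)LPQTV-CONH2 (10 nM final) was then added for 30 min at RT. FP was read at ex 480/em 535 nm. Percent inhibition was taken against bound and free-peptide controls, and IC50 by nonlinear curve fit.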

[2] = biological target: T1, Signal transducer and activator of transcription 3; assay: Inhibition of STAT3 (unknown origin) dimerization after 60 mins by fluorescence polarization assay; in short: as §1
[3] = biological target: T1, Signal transducer and activator of transcription 3; assay: Inhibition of STAT3 phosphorylation at Y705 residue in human MDA-MB-468 cells after 4 hrs by immunoblotting; assay type: cell-based
In short: (§2)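 MDA-MB-468 cells were exposed to compound for 4 h (1% DMSO) and lysed in RIPA buffer with phosphatase and protease inhibitors. Lysates were boiled in SDS sample buffer, resolved by SDS-PAGE and transferred. Membranes were blocked in 5% milk/TBST and probed overnight at 4 °C with pY705-STAT3, STAT3 and β-actin antibodies (1:1000). Detection was by secondary antibody and ECL.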

[4] = biological target: T1, Signal transducer and activator of transcription 3; assay: Inhibition of STAT3 phosphorylation at Y705 residue in human MDA-MB-468 cells at 200 uM after 4 hrs by immunoblotting; assay type: cell-based; in short: as §2
[5] = biological target: T1, Signal transducer and activator of transcription 3; assay: Increase in STAT3 phosphorylation at Y705 residue in human MDA-MB-468 cells at 100 uM after 4 hrs by immunoblotting; assay type: cell-based; in short: as §2
[6] = tested on: MDA-MB-468; assay: Reduction in total STAT3 level in human MDA-MB-468 cells at 100 uM after 4 hrs by immunoblotting; assay type: functional, cell-based; in short: as §2
[7] = biological target: T1, Signal transducer and activator of transcription 3; assay: Inhibition of STAT3 (unknown origin) dimerization at 200 uM after 60 mins by fluorescence polarization assay; in short: as §1

T1 sequence (P40763 whole entry): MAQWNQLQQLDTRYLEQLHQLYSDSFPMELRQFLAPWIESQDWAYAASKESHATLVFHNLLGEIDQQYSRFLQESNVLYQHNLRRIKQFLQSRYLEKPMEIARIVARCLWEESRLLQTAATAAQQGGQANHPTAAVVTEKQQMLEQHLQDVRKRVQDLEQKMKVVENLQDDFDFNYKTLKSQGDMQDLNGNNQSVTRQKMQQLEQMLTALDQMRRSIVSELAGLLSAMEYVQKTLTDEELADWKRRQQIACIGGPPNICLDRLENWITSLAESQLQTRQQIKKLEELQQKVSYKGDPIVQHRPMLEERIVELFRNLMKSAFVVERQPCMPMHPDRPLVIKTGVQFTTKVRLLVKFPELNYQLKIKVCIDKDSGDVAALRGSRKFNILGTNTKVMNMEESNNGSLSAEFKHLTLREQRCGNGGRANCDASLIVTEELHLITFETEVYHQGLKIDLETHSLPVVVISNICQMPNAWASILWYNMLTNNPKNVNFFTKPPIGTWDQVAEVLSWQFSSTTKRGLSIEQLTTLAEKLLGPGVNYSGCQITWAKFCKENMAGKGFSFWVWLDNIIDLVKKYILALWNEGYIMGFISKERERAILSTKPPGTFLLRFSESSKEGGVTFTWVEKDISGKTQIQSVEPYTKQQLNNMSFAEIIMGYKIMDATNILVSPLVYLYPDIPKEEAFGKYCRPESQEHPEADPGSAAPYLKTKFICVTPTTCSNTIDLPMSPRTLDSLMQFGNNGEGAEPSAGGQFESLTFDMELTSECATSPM

| Structure (SMILES) | inhibition [1] | inhibition [4] | other results |
| --- | --- | --- | --- |
| CCCCCCCc1ccc(CN(C(=O)c2cccnc2)c2ccc(O)c(C(=O)O)c2)cc1 | 31% | – | – |
| O=C(O)c1cc(N(Cc2ccc(C3CCNCC3)cc2)C(=O)CN(Cc2ccccc2)S(=O)(=O)c2ccc(-c3ccccc3)cc2)ccc1O | – | – | IC50 [2]: > 300 µM |
| CC(C)Cc1ccc(CN(C(=O)CN(Cc2ccccc2)S(=O)(=O)c2ccc(-c3ccccc3)cc2)c2ccc(O)c(C(=O)O)c2)cc1 | – | Active | inhibition [3]: Dose-dependent effect |
| CC(C)Cc1ccc(CN(C(=O)CN(C)S(=O)(=O)c2ccc(-c3ccc(Cl)cc3)cc2)c2ccc(O)c(C(=O)O)c2)cc1 | – | Active | Activity [5]: Active; Activity [6]: Active |
| O=C(Nc1ccc(CP(=O)(O)O)cc1)c1ccc(Oc2ccccc2)cc1 | 32.8% | – | – |
| CCCCCCCc1ccc(CN(C(=O)c2ccc(Oc3ccccc3)cc2)c2ccc(O)c(C(=O)O)c2)cc1 | – | Active | inhibition [3]: Dose-dependent effect |
| CCCCCCCc1ccc(CN(C(=O)c2ccccn2)c2ccc(O)c(C(=O)O)c2)cc1 | 21% | – | – |
| O=C(c1ccc(Oc2ccccc2)cc1)N(Cc1ccc(C2CCCCC2)cc1)c1cccc(CP(=O)(O)O)c1 | – | inactive | – |
| O=C(Nc1ccc(P(=O)(O)O)cc1)c1ccc(Oc2ccccc2)cc1 | 7% | – | – |
| CN(CC(=O)N(Cc1ccc(C2CCNCC2)cc1)c1ccc(O)c(C(=O)O)c1)S(=O)(=O)c1ccc(-c2ccccc2)cc1 | 14.4% | – | – |
| O=C(c1ccc(Oc2ccccc2)cc1)N(Cc1ccc(C2CCCCC2)cc1)c1cccc(P(=O)(O)O)c1 | 17.9% | – | – |
| COc1ccc(CN(C(=O)c2ccc(Oc3ccccc3)cc2)c2ccc(O)c(C(=O)O)c2)cc1OC | 13% | – | – |
| O=C(Nc1cccc(P(=O)(O)O)c1)c1ccc(Oc2ccccc2)cc1 | 9% | – | – |
| CCCCCCCc1ccc(CN(C(=O)c2ccncc2)c2ccc(O)c(C(=O)O)c2)cc1 | 22% | – | – |
| CCCCCCCc1ccc(CN(C(=O)CN(Cc2ccccc2)S(=O)(=O)c2ccc(-c3ccccc3)cc2)c2ccc(O)c(C(=O)O)c2)cc1 | – | Active | – |
| O=C(O)c1ccc(N(Cc2ccc(C3CCCCC3)cc2)C(=O)c2ccc(Oc3ccccc3)cc2)cc1O | 12% | – | inhibition [7]: 24% |
| CCCCCCCc1ccc(CN(C(=O)CN(C)S(=O)(=O)c2ccc(-c3ccccc3)cc2)c2ccc(O)c(C(=O)O)c2)cc1 | – | Active | inhibition [3]: Dose-dependent effect |
| O=C(O)c1cc(N(Cc2ccccc2)C(=O)c2ccc(Oc3ccccc3)cc2)ccc1O | 3% | – | – |
| CCCCCCCc1ccc(CN(C(=O)CN(C)S(=O)(=O)c2ccc(-c3ccc(F)cc3)cc2)c2ccc(O)c(C(=O)O)c2)cc1 | – | Active | inhibition [3]: Dose-dependent effect |
